Experimental data from ChEMBL document CHEMBL1140249, “Inhibitors of the inducible microsomal prostaglandin E2 synthase (mPGES-1) derived from MK-886” (Bioorg Med Chem Lett, 2005).
pIC50: −log10 of the molar value.

Each compound was assayed against Prostaglandin E synthase (Homo sapiens, UniProt O14684) (assay: Inhibitory concentration against human prostaglandin E2 synthase (mPGES-1)).
Sequence of Prostaglandin E synthase (O14684 whole entry, looked up): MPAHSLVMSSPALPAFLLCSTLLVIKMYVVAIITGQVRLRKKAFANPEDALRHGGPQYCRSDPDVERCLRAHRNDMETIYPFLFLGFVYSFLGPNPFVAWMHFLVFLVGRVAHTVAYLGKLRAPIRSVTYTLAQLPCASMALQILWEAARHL
Method in brief: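 Microsomes from CHO cells expressing recombinant human mPGES-1, 5–10 lg protein/mL, preincubated with inhibitor 15 min. Reaction started with 1 µM PGH₂ and run 0.5 min, then stopped with 0.1 N HCl plus stannous chloride. PGE₂ measured by EIA. IC₅₀ from eight-point titrations.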
With `CC(C)c1ccc2c(c1)c(C(=O)CC(C)(C)C)c(CC(C)(C)C(=O)O)n2Cc1ccc(Cl)cc1` the pIC50 was 6.60. `Cc1c(CC(C)(C)C(=O)O)n(Cc2ccc(Cl)cc2)c2ccc(-c3ccc(-c4cccnc4)c(F)c3)cc12` was tested, and the pIC50 was 7.92. `CC(C)c1ccc2c(c1)c(Oc1ccccc1)c(CC(C)(C)C(=O)O)n2Cc1ccc(Cl)cc1` was tested, and the pIC50 was 6.19. `COc1ccccc1-c1ccc(-c2ccc3c(c2)c(C)c(CC(C)(C)C(=O)O)n3Cc2ccc(Cl)cc2)cc1F` gave a pIC50 of 8.30. `Cc1cccc(-c2ccc(-c3ccc4c(c3)c(C)c(CC(C)(C)C(=O)O)n4Cc3ccc(Cl)cc3)cc2F)c1` gave a pIC50 of 7.48. `Cc1c(CC(C)(C)C(=O)O)n(Cc2ccc(Cl)cc2)c2ccc(F)cc12` was tested, and the pIC50 was 5.59. In the case of `Cc1c(CC(C)(C)C(=O)O)n(Cc2ccc(Cl)cc2)c2ccc(-c3ccccc3)cc12`, the pIC50 was 6.22. For `CC(C)c1ccc2c(c1)c(SC(C)(C)C)c(CC(C)(C)C(=O)ON)n2Cc1ccc(Cl)cc1`, the pIC50 was under 5.00. `Cc1c(CC(C)(C)C(=O)O)n(Cc2ccc(Cl)cc2)c2ccc(-c3ccc(-c4ccccc4F)c(F)c3)cc12` showed a pIC50 of 8.10. `Cc1c(CC(C)(C)C(=O)O)n(Cc2ccc(Cl)cc2)c2ccc(-c3ccc(-c4ccccc4)c(Cl)c3)cc12` showed a pIC50 of 7.66. Compound `CC(C)c1ccc2[nH]c(CC(C)(C)C(=O)O)c(SC(C)(C)C)c2c1` has a pIC50 of under 5.00. Work on `CC(C)c1ccc2c(c1)c(SC(C)(C)C)c(CC(C)(C)C(=O)O)n2C` yielded a pIC50 of under 5.00. With `Cc1ccc(-c2ccc(-c3ccc4c(c3)c(C)c(CC(C)(C)C(=O)O)n4Cc3ccc(Cl)cc3)cc2F)cc1` the pIC50 was 7.51. `Cc1c(CC(C)(C)C(=O)O)n(Cc2ccc(Cl)cc2)c2ccc(C(C)C)cc12` gave a pIC50 of 5.96. `Cc1c(CC(C)(C)C(=O)O)n(Cc2ccc(Cl)cc2)c2ccc(C(C)(C)C)cc12` showed a pIC50 of 6.48. Compound `CC(=O)c1ccccc1-c1ccc(-c2ccc3c(c2)c(C)c(CC(C)(C)C(=O)O)n3Cc2ccc(Cl)cc2)cc1F` has a pIC50 of 8.22. Work on `Cc1c(CC(C)(C)C(=O)O)n(Cc2ccc(Cl)cc2)c2c(C(C)C)cccc12` yielded a pIC50 of 5.37. `CC(C)c1ccc2c(c1)c(C(=O)CSC(C)(C)C)c(CC(C)(C)C(=O)O)n2Cc1ccc(Cl)cc1` gave a pIC50 of 6.59. `COC(=O)C(C)(C)Cc1c(SC(C)(C)C)c2cc(C(C)C)ccc2n1Cc1ccc(Cl)cc1` showed a pIC50 of 5.14. `Cc1c(CC(C)(C)C(=O)O)n(Cc2ccc(Cl)cc2)c2ccc(-c3ccc(-c4cnccn4)c(F)c3)cc12` showed a pIC50 of 7.49. With `CC(C)c1ccc2c(c1)c(Cc1ccc(C(C)(C)C)cc1)c(CC(C)(C)C(=O)O)n2Cc1ccc(Cl)cc1` the pIC50 was 6.54. `Cc1c(CC(C)(C)C(=O)O)n(Cc2ccc(Cl)cc2)c2ccc(-c3cccc(-c4ccccc4)c3)cc12` was tested, and the pIC50 was 6.80. `CC(C)c1ccc2c(c1)c(-c1ccccc1)c(CC(C)(C)C(=O)O)n2Cc1ccc(Cl)cc1` gave a pIC50 of 5.19. With `Cc1c(CC(C)(C)C(=O)O)n(Cc2ccc(Cl)cc2)c2ccccc12` the pIC50 was 5.49.

Each compound was assayed against T1, Thromboxane-A synthase (Homo sapiens, UniProt P24557) (assay: In vitro inhibition against human Thromboxane synthase).
T1 sequence (P24557 whole entry): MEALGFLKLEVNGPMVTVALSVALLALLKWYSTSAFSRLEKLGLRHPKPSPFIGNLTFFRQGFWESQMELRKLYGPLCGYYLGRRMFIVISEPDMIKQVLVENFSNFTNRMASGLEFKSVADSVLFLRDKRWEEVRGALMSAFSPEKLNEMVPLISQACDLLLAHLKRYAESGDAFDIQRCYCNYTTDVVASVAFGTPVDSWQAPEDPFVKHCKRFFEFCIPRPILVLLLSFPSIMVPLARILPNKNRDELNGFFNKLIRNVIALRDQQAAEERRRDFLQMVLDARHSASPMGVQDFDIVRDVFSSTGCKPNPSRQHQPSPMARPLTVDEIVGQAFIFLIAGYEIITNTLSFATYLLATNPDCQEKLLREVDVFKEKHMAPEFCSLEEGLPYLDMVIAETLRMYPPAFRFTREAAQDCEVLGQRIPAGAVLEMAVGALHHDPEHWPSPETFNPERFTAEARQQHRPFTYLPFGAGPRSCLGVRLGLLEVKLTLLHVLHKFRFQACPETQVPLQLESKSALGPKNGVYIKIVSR
`Cc1ccccc1-c1ccc(-c2ccc3c(c2)c(C)c(CC(C)(C)C(=O)O)n3Cc2ccc(Cl)cc2)cc1F` showed a pIC50 of 6.02. `Cc1c(CC(C)(C)C(=O)O)n(Cc2ccc(Cl)cc2)c2ccc(-c3ccc(-c4ccccc4)c(F)c3)cc12` was tested, and the pIC50 was 5.85.

Each compound was assayed against T2, Arachidonate 5-lipoxygenase-activating protein (Homo sapiens, UniProt P20292) (assay: In vitro binding affinity against FLAP (5-Lipoxygenase activation protein)).
T2 sequence (P20292 whole entry): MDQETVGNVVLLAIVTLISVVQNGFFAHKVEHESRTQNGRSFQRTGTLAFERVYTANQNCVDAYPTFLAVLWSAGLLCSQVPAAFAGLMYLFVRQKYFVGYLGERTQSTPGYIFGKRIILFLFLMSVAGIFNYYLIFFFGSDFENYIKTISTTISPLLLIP
Compound `Cc1ccccc1-c1ccc(-c2ccc3c(c2)c(C)c(CC(C)(C)C(=O)O)n3Cc2ccc(Cl)cc2)cc1F` has a pIC50 of under 6.00. For `Cc1c(CC(C)(C)C(=O)O)n(Cc2ccc(Cl)cc2)c2ccc(-c3ccc(-c4ccccc4)c(F)c3)cc12`, the pIC50 was under 6.00.
